The results in this text go back to the RNAGym collection of RNA variant scans (doi:10.1126/science.aae0568).

The chains are these.
B1: tRNA (parent)
chain: GUUCCGUUGGCGUAAUGGUAACGCGUCUCCCUCCUAAGGAGAAGACUGCGGGUUCGAGUCCCGUACGGAACG

Fewer inactive variants are shown than the library holds.

The variants in the data set derive from B1. The data set can be described thus: yeast fitness relative to wild type (ratio to wild type); higher = fitter; tRNA-Arg(CCU), competitive growth, 37 C, YPD. The gist of the method: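 Variants of the tRNA-Arg(CCU) gene, chemically synthesised with a 3% per-site mutation rate at 69 sites, were placed at the native genomic locus in Saccharomyces cerevisiae. The pooled strains were competed in YPD at 37°C for 24 hours in six parallel replicates. Gene amplicons from the start population and from each end population were read by 100-nucleotide paired-end sequencing. Darwinian fitness relative to wild type came from changes in genotype frequencies; genotypes needed ≥ 100 starting reads, and estimates < 0.5 were set to 0.5.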
Take GUUGCGUUGGCGUAAUGGUAACGGGUCUCCCUCCUAAGGAGAAGACUGCGGGUUCGACUCCCGUACGGAACG [C4G C24G G58C]: the yeast fitness is ≤ 0.5.

Consider GUUGUGUAGGCAUAAUGGUAACGCGUCUCCCUCCUAAGGAGAAGACUACGGGUUCGAGUCCCGUACGGAACG [C4G C5U U8A G12A G48A], for which the yeast fitness was ≤ 0.5.

For GUUGCGUUGGCGUAAUGGUAACGGGUCUCCCUCCUAAGGACAAGACUGCGGGUUCGAGUCCCGUACGGAACG [C4G C24G G41C], the yeast fitness is ≤ 0.5.

As to GUUGCGUUGGCGUAAUGGUAACGAGUCUCCCUCCUAAGGAGAAGAUUGCGGGUUCGAGUCCCGUACGGAGCG [C4G C24A C46U A70G], the yeast fitness was ≤ 0.5.

In the case of GUUGCGUUGGCGUAAUGGUAACGCGUCUCCCUCCUUAGGAGAAGAGUGCGGGUUCGAGUCCAGUACGGCACG [C4G A36U C46G C62A A69C], the yeast fitness was ≤ 0.5.

With GUUGCGUUGGCGUAAUGGUAAAGCGUCUCCCUCCUAAGGAGAAGACUGCGGGUUCGAGUCCCGUACGGAACG [C4G C22A], the yeast fitness was 0.767.

Take GUUGCGUUGGCGUAAUGGUAACGCGUCUCCCUCCUAUGGAGAAGACUGCGGGUUCGAGUCCCGUACGGAACG [C4G A37U]: the yeast fitness came to 0.681.

As to GUUGCGUUGGCGUAAUGGUAACGUGUCUCCCUCCUAAGGAGCAGAAUGCGGGUACGAGUCCCGUACGGAACG [C4G C24U A42C C46A U54A], the yeast fitness came to 0.623.

Regarding GUUGCGUUGGCGUAAUGGUAGCGCGUCUCCCACCUAAGGAGAAGACUGCGGGUUCGAGUCCCGUACGGAACG [C4G A21G U32A], the yeast fitness is 0.672.

Consider GUUGCGUUGGCGUAAUGGUAUCGCGUCUCCCUCCUAAGGAGAAGACUGCGGGUGCGAGUCCCGUACGGAACG [C4G A21U U54G], for which the yeast fitness was determined as 0.607.

For the variant GUUGCGUUGGCGUAAUGGUAACGCGUCUCCCUCCUAAGGGGAAGACUGCGGGUUUGAGUCCCGUACGGAACG [C4G A40G C55U], the yeast fitness is ≤ 0.5.

For GUUGCGUUGGAGUAAUAGUGACGCGUUUCCCUCCUAAGGAGAUGACUGGGGGUUCGAGUUCCGUACGAAACG [C4G C11A G17A A20G C27U A43U C49G C60U G68A], the yeast fitness was ≤ 0.5.

For GUUGCGUUGGCGUAAUGGUAACGCGUCUCCCUCCUGAGGAGAAGACUGCGGGUUCGAGUCCCGUACGGAACG [C4G A36G], the yeast fitness worked out at 0.939.

Take GUUGCGUUGGGGUAAUGGUAACGCGUCUCCCUCCUAAGGAGAAGACUGCGGGUUUGAGUCACGUACGAAACG [C4G C11G C55U C61A G68A]: the yeast fitness is ≤ 0.5.

With GUUGCGUUGGCGUAAUGGUAACGCGUCUCCCUCCUAAGGAGAAGGCUGCGGGUUCGAGUCCCGUACGCAACG [C4G A45G G68C], the yeast fitness was found to be 0.567.

As for GUUGCGUUGGCGUAAUGGUAAAGCGUUUCCCUCCUAAGGAGAAGACUGCGGGUUCGAGUCCCCUACGGAACG [C4G C22A C27U G63C], the yeast fitness was 0.735.

Take GUUGUGUUGGCGUAAUGGUAACGCGUCUCUCUCCUAAGAAGAAGACUGCGGGUUCGAGUCCCGUACGGAACG [C4G C5U C30U G39A]: the yeast fitness is ≤ 0.5.

With GUUGCGUUGGCGUAAUGGUAACGGGUCUCCCUCCUAAGGAGAAGACUGCGGGUUCGAGUCCCGUACGGAACG [C4G C24G], the yeast fitness came out at 0.617.

With GUUGGGUUGGCGUAAUGGUAACGCGUCUCCAUCCCAAGGAGAAGAAUGCGGGUUCGAGUCCCGUACAGAACG [C4G C5G C31A U35C C46A G67A], the yeast fitness was ≤ 0.5.

In the case of GUUGCGUUGGCGUAAUGGUAAGGCGUCUCCCUCCUAAGGAGAAGACUGCGGGUUCGAGUCCCGAUCGGAACG [C4G C22G U64A A65U], the yeast fitness was ≤ 0.5.

On to GUUGGGUCGGCGUAAUGGUAACCCGUCUUCCUCCUAAGGAGAAGUCUGCGGGUUCGAGUUCUGUACGGACCG [C4G C5G U8C G23C C29U A45U C60U C62U A70C], for which the yeast fitness is ≤ 0.5.

GUUGCGUUGGAGUAAUGGUAACGCGUCUCCCGCCUGAGGAGAAGACUGCGGGUUCGAGUCCCGUACGGAACG [C4G C11A U32G A36G]: the yeast fitness was ≤ 0.5.

GUUGCGUUGGCGUAAUGGUUACGCGUCUCCCUCCUAAGGAGAAGAUUGCGGGUUCGAGUCCCGUACGGAACG [C4G A20U C46U]: the yeast fitness amounted to 0.614.

Turning to GUUGCGUUGGCGUAAUGGUAACGCGUCUCCCUCCUAAGGAGAAGUCUGCGGGUUCGAGUCCCGUACGGAACG [C4G A45U], the yeast fitness worked out at 0.91.

On to GUUGCGUUGGCGUAAUGGUAACGGAUCUCCCUCCAAAGGAGAAGACUGCGCGUUCGAGUCCCGUACGGAACG [C4G C24G G25A U35A G51C], for which the yeast fitness was ≤ 0.5.

On to GUUGGGUUGGAGUAAUGGUAACGCGUCUCCCUCCUAAAGAGAAGACUGCGGGUUCGAGUCCCGUACGGAACG [C4G C5G C11A G38A], for which the yeast fitness was ≤ 0.5.

In the case of GUUGCGUUGGCGUAAUGGUAGCGCGUCUCCCUCCUAAGGAGAAGUCUGUGGGUUCGAGUCCCGUACGGAACG [C4G A21G A45U C49U], the yeast fitness was ≤ 0.5.

Take GUUGAGUUGGCGUAAUGGAAACGGGUCUGCCUCCUAAGGAGAAGACUGCGGGUUCGAGUCCCGUAUGGAACG [C4G C5A U19A C24G C29G C66U]: the yeast fitness was ≤ 0.5.

As to GUUGCGUUGGCGUAAUGGUAACGCGUCUCCCUCCUAAGGAGAAGGCUGCGGGUUCGUGUCCCGUAUGGAACG [C4G A45G A57U C66U], the yeast fitness worked out at 0.512.

As for GUUGCGUUGGGGUAAUGGUAACGCGUCUCCCUCCUAAGGAGAAGACUGCGGGUUUGAGUCCCGUACGGAACG [C4G C11G C55U], the yeast fitness was ≤ 0.5.

In the case of GUUGUGUUGGCGUAAUGGUAACGCGUCUCCCUCCUAUGGAGAAGACUGCGGGUUCGAGUCCCGUACGGAACG [C4G C5U A37U], the yeast fitness is ≤ 0.5.

As for GUUGCGUUGGCGUAAUGGUAACGCGUCUCCCUCCUAAGGUGAAGACUGCGGGUUCGAGUCCCGUACGGUACG [C4G A40U A69U], the yeast fitness was 0.72.

In the case of GUUGCGUUGGGGUAAUGGUAACGCGUCUCCCUCCUAAGGAGAAGACUGCGGGUUUGAGUCACGUACAGAACG [C4G C11G C55U C61A G67A], the yeast fitness was ≤ 0.5.

Consider GUUGCGUUGGCGUAAUGGUAACGCGUCUCCCUCCUAAGGAGCAGACUGCAGGUUCGAGUCCCGUACGGAACG [C4G A42C G50A], for which the yeast fitness is ≤ 0.5.

Turning to GUUGCGUUGGUGUUAUGGUAACACGUCUCCCUCCUAAGGAGAAGACUGCGGGUUCGAGUCCAGUACGGAACG [C4G C11U A14U G23A C62A], the yeast fitness was ≤ 0.5.

For GUUGCGUUGGCGUAAUGGUAACGCGUCUCCCUCCUGAAGUGAAGACUGCGGGUUCGAGUCCCGUACGGAACG [C4G A36G G38A A40U], the yeast fitness is ≤ 0.5.

Consider GUUGAGUUGGCGUAAAAGUAACGCGUCUCCCUCCUAAGGAGAAGACUGCAGGUUCGAGUCCCGUACGGAACG [C4G C5A U16A G17A G50A], for which the yeast fitness is ≤ 0.5.
